Highest nontoxic dose, ED50 and LD50 data for 8 compounds are collected here from ChEMBL document CHEMBL1124517, “Nucleosides of azathioprine and thiamiprine as antiarthritics” (J Med Chem, 1989).

The species named for data set [1] is Rattus norvegicus. Nature of the data set: Compound was tested for dose at which there was no significant weight loss in rat at day 16. The class given is functional. Put shortly:
(§1)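 Female Lewis rats (starting weight 190 ± 10 g) with adjuvant-induced arthritis. Compound was milled into rodent chow and given in the diet (mg/kg/day) from the day of adjuvant injection for 14 days. Weight change and deaths were scored on day 16. The highest nontoxic dose was the highest dose without significant weight loss. LD50 was the dietary dose killing 50% by day 16. Some values are approximate, from two dose levels.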

For data set [2], the species on record is Rattus norvegicus. As to the kind of experiment: Antiarthritic activity in rat determined by adjuvant arthritis assay in rat. The class given is functional. Put shortly:
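Female Lewis rats, starting weight 190 ± 10 g, adjuvant-induced arthritis. Compound milled into rodent diet, dosed as mg/kg/day in diet from the day of adjuvant injection for 14 days. Arthritic score and weight change assessed on day 16. ED50 is the dose giving a 50% reduction in arthritic score relative to untreated animals.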

The species entered for data set [3] is Rattus norvegicus. As to the kind of experiment: Compound was tested for lethal dose at day 16 against rat. As to conditions: in vivo. Format: ADME, organism-based. Put shortly:
as §1

In general, ED50 refers to the dose at which the effect has come halfway, by size or by number of responders. What is called LD50 is the dose at which mortality reaches 50%. For `Cn1cnc([N+](=O)[O-])c1Sc1ncnc2c1ncn2[C@H]1C[C@H](O)[C@@H](CO)O1`, in the data set listed under Rattus norvegicus [1], the Highest nontoxic dose is given as 100 mg kg-1 (day in diet)-1. Also, in the data set listed under Rattus norvegicus [2], the 50% effective dose (ED50) was 64 mg kg-1 (day in diet)-1. For the same compound, in the data set filed under Rattus norvegicus [3], the median lethal dose (LD50) is reported as > 270 mg kg-1 (day in diet)-1.

`Cn1cnc([N+](=O)[O-])c1Sc1nc(N)nc2c1ncn2[C@H]1C[C@H](O)[C@@H](CO)O1`: the Highest nontoxic dose in the data set listed under Rattus norvegicus [1] is 50 mg kg-1 (day in diet)-1. The ED50 in the data set filed under Rattus norvegicus [2] is on record as 38 mg kg-1 (day in diet)-1. The LD50 in the data set listed under Rattus norvegicus [3] was 100 mg kg-1 (day in diet)-1.

For the compound `Cn1cnc([N+](=O)[O-])c1Sc1nc(N)nc2[nH]cnc12` [THIAMIPRINE], the Highest nontoxic dose in the data set listed under Rattus norvegicus [1] is 30 mg kg-1 (day in diet)-1. Moreover, the ED50 in the data set listed under Rattus norvegicus [2] is 19 mg kg-1 (day in diet)-1. Besides, the LD50 in the data set listed under Rattus norvegicus [3] was 60 mg kg-1 (day in diet)-1.

`Cn1cnc([N+](=O)[O-])c1Sc1nc(N)nc2c1ncn2[C@@H]1O[C@H](CO)[C@@H](O)[C@H]1O`: the Highest nontoxic dose in the data set listed under Rattus norvegicus [1] was 50 mg kg-1 (day in diet)-1. In addition, in the data set filed under Rattus norvegicus [2], the ED50 was 36 mg kg-1 (day in diet)-1. Moreover, the LD50 in the data set filed under Rattus norvegicus [3] is on record as 50 mg kg-1 (day in diet)-1.

Consider `Cn1cnc([N+](=O)[O-])c1Sc1ncnc2nc[nH]c12` [AZATHIOPRINE], for which the Highest nontoxic dose in the data set filed under Rattus norvegicus [1] is given as 48 mg kg-1 (day in diet)-1. Further, in the data set filed under Rattus norvegicus [2], the ED50 is 21 mg kg-1 (day in diet)-1. Further, in the data set listed under Rattus norvegicus [3], the LD50 is listed as 150 mg kg-1 (day in diet)-1.

On to `Cn1cnc([N+](=O)[O-])c1Sc1ncnc2c1ncn2[C@@H]1O[C@H](CO)[C@@H](O)[C@H]1O`, for which, in the data set listed under Rattus norvegicus [1], the Highest nontoxic dose was 180 mg kg-1 (day in diet)-1. Further, in the data set listed under Rattus norvegicus [2], the ED50 was 68 mg kg-1 (day in diet)-1. Moreover, in the data set listed under Rattus norvegicus [3], the LD50 is on record as 200 mg kg-1 (day in diet)-1.

For `Nc1nc2nc[nH]c2c(=S)[nH]1` [THIOGUANINE], the Highest nontoxic dose in the data set listed under Rattus norvegicus [1] is recorded as 10 mg kg-1 (day in diet)-1. Further, in the data set listed under Rattus norvegicus [2], the ED50 is 10 mg kg-1 (day in diet)-1. Also, the LD50 in the data set listed under Rattus norvegicus [3] was 20 mg kg-1 (day in diet)-1.

With `Sc1ncnc2nc[nH]c12` [MERCAPTOPURINE ANHYDROUS], the Highest nontoxic dose in the data set filed under Rattus norvegicus [1] is given as 20 mg kg-1 (day in diet)-1. Moreover, the ED50 in the data set listed under Rattus norvegicus [2] is 20 mg kg-1 (day in diet)-1. Further, the LD50 in the data set filed under Rattus norvegicus [3] is on record as 25 mg kg-1 (day in diet)-1.
